Source: PubChem
CFTR F508del cor: F508del CFTR correction, initial screen, CFBE line, single point; CFBE cells, YFP halide quenching; stimulated with forskolin plus potentiator P3; % fluorescence drop versus neutral controls; 350,000 compounds, 0.36% hits; AID 720511, 2013; activity (quench increase), % at 7.58 µM;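 active means mean added fluorescence quench of at least 8% versus neutral control, with both replicates also reaching 8%; inconclusive means only one of the mean or replicate conditions met; inactive means mean below 8% and not both replicates reaching 8%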;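 further: cells transiently co-express mutant CFTR-F508del with the halide-sensitive YFP; corrector assay measuring rescue of mutant channel to the surface after 24 h compound exposure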
Ecoli rRNA inh: reduced GFP signal of wild-type E. coli, primary screen, bacterial rRNA inhibitor project, GFP/RFP fluorescence, OD600, single point; GFP signal change (wild-type ribosome), % (test concentration not listed); 350,000 compounds, 1.6% hits; E. coli WT GFP vs humanized-ribosome RFP mutants, 24 h; hits give low values; DMSO median 0, no signal -100;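 active means significant combined selectivity score with lowered wild-type GFP, culture density cut under 30%, mutant RFP and density less affected; inactive means any of these conditions unmet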
CaV13 ICDI inh: Disruptors of the CACNA1D IQ motif to Ca2+-dependent inactivation inhibitor domain association, primary screening, Förster resonance energy transfer in intact living …. inhibition, % at 12.3 µM. HEK cells, CFP/YFP FRET ICDI-IQ, plate reader, 10 min; percent FRET-ratio fall versus neutral wells. 340,000 compounds, 0.098% hits;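 active means mean replicate inhibition of at least 30% and at least 1% of replicates passing that level; inconclusive means only one of the two criteria is met; inactive means neither criterion is met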
Cneo AK release: Cryptococcus neoformans cell lysis inducers, primary screen, AK release luminescence, single concentration | C. neoformans lysis, adenylate kinase release luminescence, 4 h; normalised: neutral wells 0, clomiphene wells 100 | lysis activity, % at 15 µM | 360,000 compounds, 0.2% hits | AID 651654, 2012;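 active means mean lysis activity across replicates of at least 80%, whatever share of replicates individually reach that level; inactive means mean lysis activity below 80%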
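Schedule: static 4 h at 37 °C with compound, 1 h detection; system: C. neoformans cells; benchmarks: Clomiphene as positive control; buffer or medium: fresh YPD medium; measure: luminescence rise reflecting yeast cell lysis; measured by: luminescent adenylate kinase detection reagent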
AID977621: growth inhibition of wild-type GFP E. coli, dose response, H69 mutant RFP, cherry-pick. activity change, negative = inhibition at 50 µM. shares compounds with Ecoli rRNA inh. AID 977621, 2014. E. coli wild-type GFP strain growth, fluorescence, 24 h. 1,900 tested, under 10 active;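 active means Wild-type ribosome reporter drop at least double the humanized mutant ribosome reporter drop, growth loss under a set limit; inconclusive means no clear call, values can overlap the other calls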;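 further: wild-type GFP and H69 mutant RFP strains grown together 50/50 in each well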
AID977628: E. coli growth inhibition, wild-type GFP versus h24 humanized RFP strain, dose response, h24 mutant RFP vs wild-type GFP, cherry-pick; 1,900 tested, under 10 active; E. coli WT GFP strain growth, fluorescence, 24 h; AID 977628, 2014; shares compounds with Ecoli rRNA inh; activity change, negative = inhibition at 50 µM;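 active means compound lowering the normal-ribosome reporter at least twice as much as the humanized-ribosome reporter, growth loss under a set limit; inconclusive means no clear call, values can overlap the other calls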;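 further: wild-type GFP and h24 humanized RFP strains co-cultured 1 to 1 per well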
Each line names hits and unclear results; the compound was inactive in the other large screens (follow-up assays come after a bar, where shown). An excerpt weighted towards active compounds, which were near 1.7% of everything screened.

COc1ccc(NC(=O)N(C)C[C@@H]2Oc3cc(-c4ccc(C)cc4)ccc3S(=O)(=O)N([C@@H](C)CO)C[C@@H]2C)cc1	none (no result: CaV13 ICDI inh)
O=C(C[C@H]1C[C@H]2c3cc(NC(=O)Cc4ccncc4)ccc3O[C@H]2[C@@H](CO)O1)NCc1ccncc1	none (no result: CaV13 ICDI inh)
COCCNC(=O)C[C@@H]1C[C@@H]2c3cc(NC(=O)C4CCOCC4)ccc3O[C@@H]2[C@H](CO)O1	none (no result: CaV13 ICDI inh)
COc1ccccc1CNC(=O)CN1C(=O)NC(c2ccccc2)(c2ccccc2)C1=O	Ecoli rRNA inh -16.4 (no result: Cneo AK release) | AID977621 inactive
C[C@@H]1CCCCO[C@H](CN(C)C(=O)Nc2ccccc2)[C@@H](C)CN([C@H](C)CO)C(=O)c2cc(NC(=O)NC3CCCCC3)ccc2O1	none (no result: CaV13 ICDI inh)
COc1ccc(S(=O)(=O)N2CC3(CN(Cc4ccccc4OC)[C@H](CO)c4[nH]c5cc(OC)ccc5c43)C2)cc1	none (no result: CaV13 ICDI inh, Cneo AK release)
CC(C)NC(=O)Nc1ccc2c(c1)CC(=O)N([C@H](C)CO)C[C@H](C)[C@H](CN(C)C(=O)Nc1ccc3c(c1)OCO3)O2	none (no result: CaV13 ICDI inh)
O=C(Nc1ccc(Cl)c(Cl)c1)c1ccc(Cl)c(Cl)c1	Ecoli rRNA inh -17 | AID977621 inactive | AID977628 inactive
CC(C)C#Cc1ccc2c(c1)O[C@@H](CN(C)C(=O)c1cnccn1)[C@H](C)CN([C@H](C)CO)S2(=O)=O	none (no result: CaV13 ICDI inh)
O=S(=O)(NC1CC1)c1ccc(S(=O)(=O)N2CCc3ccccc32)cc1	Ecoli rRNA inh -19.9 (no result: CFTR F508del cor, CaV13 ICDI inh) | AID977621 inactive
CCOC(=O)c1sc(=S)n(C)c1NC(=O)c1ccccc1	none (no result: CFTR F508del cor, Ecoli rRNA inh)
Nc1nonc1-n1nnc(C(=O)N/N=C/c2ccc(OCc3ccccc3)cc2)c1COc1ccc(F)cc1	none
Cn1cc([N+](=O)[O-])c(C(=O)Nc2ccc(-c3nc4ccccc4[nH]3)cc2)n1	Ecoli rRNA inh -26 (no result: Cneo AK release) | AID977621 inactive | AID977628 inconclusive
COc1ccc(-c2ccccc2[C@H]2[C@@H](C#N)N(C(=O)C3CCCC3)[C@@H]2CO)cc1	none (no result: CaV13 ICDI inh, Cneo AK release)
CC(=O)Oc1ccc(N(c2ccccc2)S(=O)(=O)c2ccc(C)cc2)cc1	Ecoli rRNA inh -24 | AID977628 inactive
C[C@@H]1CN([C@@H](C)CO)C(=O)c2cc(NC(=O)Nc3ccc(F)cc3)ccc2O[C@@H]1CN(C)S(=O)(=O)c1cn(C)cn1	none (no result: CaV13 ICDI inh)
CS(=O)(=O)Nc1ccccc1C(=O)NCCSc1ccccc1	Ecoli rRNA inh -22 | AID977621 inactive | AID977628 inactive
CC1CCN(C2=C(NS(=O)(=O)c3ccc(Cl)cc3)C(=O)c3ccccc3C2=O)CC1	none
O=C(Nc1ccccc1F)N[C@@H]1CC[C@H](CCNS(=O)(=O)c2ccc(Cl)cc2)O[C@H]1CO	none (no result: CaV13 ICDI inh)
Cc1nn(Cc2cccc(F)c2)c(C)c1NC(=O)c1c(Cl)cnn1C	Ecoli rRNA inh -18.1 (no result: CFTR F508del cor, Cneo AK release) | AID977621 inactive | AID977628 inactive
CC(C)NC(=O)Nc1ccc2c(c1)C(=O)N([C@@H](C)CO)C[C@H](C)[C@@H](CN(C)C(=O)c1ccccc1)OCCCC[C@@H](C)O2	none (no result: CaV13 ICDI inh)
CC1Cc2cc(S(=O)(=O)N3CCN(c4cccc(Cl)c4)CC3)ccc2N1C(=O)C1CC1 (stereo not drawn)	Ecoli rRNA inh -26 | AID977621 inactive | AID977628 inactive
CCN(CC(=O)Nc1cccc(S(=O)(=O)N2CCCC2)c1)CC(=O)Nc1ccccc1OC	Ecoli rRNA inh -18.1 (no result: Cneo AK release) | AID977621 inactive | AID977628 inactive
CN(C)CCCNC(=O)[C@H]1[C@H](CO)[C@H]2Cn3c(cccc3=O)[C@@H]1N2C(=O)Nc1cc(F)ccc1F	none (no result: CFTR F508del cor, CaV13 ICDI inh)
COC(=O)CC1COc2ccccc2N1C(=O)c1ccc(Cl)cc1 (stereo not drawn)	none (no result: CFTR F508del cor, Ecoli rRNA inh)
Cc1ccccc1-c1cnc2c(c1)C(=O)N([C@H](C)CO)C[C@@H](C)[C@H](CN(C)CC1CCOCC1)O2	none (no result: CaV13 ICDI inh)
CCOc1ccc(NC(=O)c2cccc3ccccc23)cc1	none
Cn1cc(CN2CCCC(C(=O)c3cccs3)C2)c(-c2cccc(Cl)c2)n1 (stereo not drawn)	Ecoli rRNA inh -25.2 | AID977621 inactive | AID977628 inactive
COc1ccc(/C=C/c2nc(-c3ccccc3O)n[nH]2)cc1OC	none (no result: CFTR F508del cor, Ecoli rRNA inh)
COc1ccc(OC(C)C(=O)Nc2cccc(F)c2)cc1 (stereo not drawn)	Ecoli rRNA inh -23 (no result: Cneo AK release) | AID977621 inactive | AID977628 inconclusive
COC(=O)c1cc2c(c3c4cc(F)ccc4n(S(=O)(=O)c4cccc(C)c4)c13)C(=O)N(Cc1ccco1)C2	Ecoli rRNA inh -17 (no result: Cneo AK release) | AID977621 inactive | AID977628 inactive
Cc1ccc(C(=O)NC(=O)CSc2nncn2C)cc1	none
Cc1cc(N/N=C/c2ccc(Cl)cc2)nc(NCc2ccccc2)n1	none (no result: Cneo AK release)
COc1cccc(SCC(=O)N2CCN(c3ccccc3)CC2)c1	Ecoli rRNA inh -23 | AID977621 inactive | AID977628 inconclusive
CO[C@@H](CN(C)Cc1cc(F)ccc1F)[C@@H](C)CN(C(=O)Nc1ccc(F)cc1)[C@H](C)CO	none (no result: CaV13 ICDI inh)
COc1cc(/C=C2\SC(=O)N(c3ccc(Cl)cc3)C2=O)cc([N+](=O)[O-])c1O	none (no result: CFTR F508del cor, Cneo AK release)
CCOC(=O)c1cccc(OS(=O)(=O)Cc2ccccc2)c1	Ecoli rRNA inh -25.5 | AID977621 inactive
COC(=O)c1ccc2nc(-c3cccc(Cl)c3)c(Cc3ccsc3)n2c1	none
CNC[C@@H]1Oc2ncc(C#CC3(O)CCCC3)cc2C(=O)N([C@@H](C)CO)C[C@@H]1C	none (no result: CaV13 ICDI inh)
C[C@@H]1CN([C@H](C)CO)C(=O)c2cc(NC(=O)NC3CCCCC3)ccc2O[C@@H](C)CCCCO[C@@H]1CN(C)Cc1ccccc1	none (no result: CaV13 ICDI inh)
Cc1[nH]nc2c1C(c1ccc(F)cc1)N(Cc1ccccc1)C2=O (stereo not drawn)	Ecoli rRNA inh -21 (no result: Cneo AK release) | AID977628 inconclusive
CC(C)Cc1nnc(NC(=O)c2ccc3c(=O)n4c(nc3c2)CCC4)s1	Ecoli rRNA inh -21.1 | AID977621 inactive | AID977628 inactive
Cc1ccc(NC(=O)C2CCCN(c3ncnc4c3nc3n4CCCCC3)C2)cc1Cl (stereo not drawn)	Ecoli rRNA inh -18.3 | AID977621 inactive | AID977628 inconclusive
CCc1cccc(CC)c1NC(=O)Cn1c(-c2ccc(F)cc2)noc1=O	Ecoli rRNA inh -17 (no result: Cneo AK release) | AID977621 inactive | AID977628 inactive
NC(=O)c1cc(NC(=O)c2cc(Br)c(Br)s2)cc(C(N)=O)c1	Ecoli rRNA inh -23.9 (no result: Cneo AK release) | AID977628 inconclusive
Cc1cc([N+](=O)[O-])nn1CC(=O)Nc1cc(F)ccc1F	Ecoli rRNA inh -18 (no result: Cneo AK release) | AID977621 inactive | AID977628 inconclusive
O=C(NCCCN1CCOCC1)c1sc2cc([N+](=O)[O-])ccc2c1Cl	none (no result: CFTR F508del cor, Ecoli rRNA inh, CaV13 ICDI inh) | AID977628 inactive
COc1ccc(NC(=O)c2cccc(Oc3ccc([N+](=O)[O-])cc3Cl)c2)cc1	Ecoli rRNA inh -24.0 (no result: Cneo AK release) | AID977621 inactive | AID977628 inactive
CC(C)C[C@H]1COc2cc(Br)ccc2S(=O)(=O)N1	Ecoli rRNA inh -22.0 | AID977621 inactive | AID977628 inconclusive
